Assays:
Cannabinoid receptor 1 [1] = target: T1, Cannabinoid receptor 1 (Homo sapiens, UniProt P21554); test: Antagonist activity at human CB1 receptor transfected in CHO-K1 cells co-expressing Galphaq16 assessed as intracellular calcium mobilization using Calcein-4 AM by fluorescence assay; assay type: functional, cell-based
In short: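 CHO-K1 cells engineered to coexpress human CB1 and Gαq16. Calcium flux read with fluorescent dye Calcein-4 AM on a plate reader. Antagonism measured as rightward shift of the CP55940 concentration–response curve. Ke = [ligand]/(DR−1), where DR is the ratio of CP55940 EC50 with and without test agent. Values are averages of 3–6 measurements.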

MDCK = test: Permeability from apical to basolateral side in dog MDCK cells expressing MDR-1 gene; assay type: ADME, cell-based, Canis lupus familiaris
In short: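 MDCK-mdr1 cells grown on Transwell-type filters for 4 days to confluence in DMEM/F12 with 10% FBS and antibiotics. Compound applied apically at 10 μM in HBSS with 25 mM D-glucose, HEPES-buffered to pH 7.4. Incubated 1 h at 37 °C; apical and basal samples quantified by LC-MS/MS (MRM). Averages of 2–3 measurements.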

CHO-K1 = test: Selectivity ratio of Ki for human CB2 receptor expressed in CHO-K1 cells to Ki for human CB1 receptor expressed in CHO-K1 cells
Cannabinoid receptor 2 = Cannabinoid receptor 2 (Homo sapiens, UniProt P34972); test: Displacement of [3H]CP55940 from human CB2 receptor expressed in CHO-K1 cells; assay type: cell-based
Sequence of Cannabinoid receptor 2 (P34972 whole entry): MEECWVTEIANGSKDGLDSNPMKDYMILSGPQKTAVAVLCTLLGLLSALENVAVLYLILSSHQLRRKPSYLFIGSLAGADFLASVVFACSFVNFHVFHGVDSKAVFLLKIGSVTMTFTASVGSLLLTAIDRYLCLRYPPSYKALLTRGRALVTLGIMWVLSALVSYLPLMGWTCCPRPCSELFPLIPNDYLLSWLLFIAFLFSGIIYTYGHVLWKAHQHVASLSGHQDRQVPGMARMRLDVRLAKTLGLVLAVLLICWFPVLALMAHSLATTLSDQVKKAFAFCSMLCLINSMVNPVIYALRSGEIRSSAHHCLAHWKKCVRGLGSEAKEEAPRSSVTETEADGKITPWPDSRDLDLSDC

Cannabinoid receptor 1 [2] = target: T1, Cannabinoid receptor 1; test: Displacement of [3H]CP55940 from human CB1 receptor expressed in CHO-K1 cells; assay type: cell-based
[3] = Drug uptake in Sprague-Dawley rat brain at 10 mg/kg, po after 30 mins; assay type: ADME, organism-based; set-up: dose 10 mg/kg, route oral; details: read-out: Drug uptake
In short: (§1)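 Male Sprague–Dawley rats, 8 weeks old, given 10 mg/kg orally in food-grade corn oil. Three to four animals per time point. Plasma and unperfused brain collected at 0.5–8 h. Brain homogenized in 50:50 ethanol/water. Samples protein-precipitated with acetonitrile and analysed by LC-MS/MS on a C18 column against standards in blank matrix.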

[4] = Drug uptake in Sprague-Dawley rat brain at 10 mg/kg, po after 120 mins; assay type: ADME, organism-based; set-up: dose 10 mg/kg, route oral; details: read-out: Drug uptake; in short: as §1
Nucleic Acid [5] = test: Ratio of drug uptake in brain to plasma of Sprague-Dawley rat brain at 10 mg/kg, po after 120 mins; assay type: ADME, organism-based; set-up: dose 10 mg/kg, route oral; details: 2 h
In short: (§2)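 Male Sprague–Dawley rats, 8 weeks old, dosed orally at 10 mg/kg in food-grade corn oil; 3–4 animals per time point. Plasma and unperfused brain collected post dose. Brain homogenized in 50:50 ethanol/water; plasma and homogenate extracted with acetonitrile and centrifuged. Analysed by LC-MS/MS against standards prepared in blank matrix. Ratio taken from brain and plasma concentrations.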

[6] = Plasma concentration in Sprague-Dawley rat at 10 mg/kg, po after 60 mins; assay type: ADME, organism-based; set-up: dose 10 mg/kg, route oral; in short: as §1
[7] = Drug uptake in Sprague-Dawley rat brain at 10 mg/kg, po after 480 mins; assay type: ADME, organism-based; set-up: dose 10 mg/kg, route oral; details: read-out: Drug uptake; in short: as §1
Nucleic Acid [8] = test: Ratio of drug uptake in brain to plasma of Sprague-Dawley rat brain at 10 mg/kg, po after 480 mins; assay type: ADME, organism-based; set-up: dose 10 mg/kg, route oral; details: 8 h; in short: as §2
[9] = Plasma concentration in Sprague-Dawley rat at 10 mg/kg, po after 30 mins; assay type: ADME, organism-based; set-up: dose 10 mg/kg, route oral; in short: as §1
[10] = Drug uptake in Sprague-Dawley rat brain at 10 mg/kg, po after 60 mins; assay type: ADME, organism-based; set-up: dose 10 mg/kg, route oral; details: read-out: Drug uptake; in short: as §1
Nucleic Acid [11] = test: Ratio of drug uptake in brain to plasma of Sprague-Dawley rat brain at 10 mg/kg, po after 60 mins; assay type: ADME, organism-based; set-up: dose 10 mg/kg, route oral; details: 1 h; in short: as §2
[12] = Plasma concentration in Sprague-Dawley rat at 10 mg/kg, po after 240 mins; assay type: ADME, organism-based; set-up: dose 10 mg/kg, route oral; in short: as §1
Nucleic Acid [13] = test: Ratio of drug uptake in brain to plasma of Sprague-Dawley rat brain at 10 mg/kg, po after 240 mins; assay type: ADME, organism-based; set-up: dose 10 mg/kg, route oral; details: 4 h; in short: as §2
[14] = Drug uptake in Sprague-Dawley rat brain at 10 mg/kg, po after 240 mins; assay type: ADME, organism-based; set-up: dose 10 mg/kg, route oral; details: read-out: Drug uptake; in short: as §1
Nucleic Acid [15] = test: Ratio of drug uptake in brain to plasma of Sprague-Dawley rat brain at 10 mg/kg, po after 30 mins; assay type: ADME, organism-based; set-up: dose 10 mg/kg, route oral; details: 0.5 h; in short: as §2
Liver = test: Metabolic stability in human liver S9 fraction assessed as compound remaining after 120 mins; assay type: ADME, subcellular; details: s9, 2 h
In short: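 Pooled mixed-gender human hepatic S9 at 1 mg/mL. Compound at 10 μM final in 50 mM potassium phosphate pH 7.4 with 3 mM MgCl2 and NADPH regeneration (NADP 1 mM, glucose-6-phosphate 5 mM, G6PDH 1 unit/mL). Triplicates incubated 0, 15, 30, 60, 120 min, stopped with 3 vol acetonitrile, LC-MS/MS against matrix standard curves; percent remaining at 120 min.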

[16] = Plasma concentration in Sprague-Dawley rat at 10 mg/kg, po after 120 mins; assay type: ADME, organism-based; set-up: dose 10 mg/kg, route oral; in short: as §1
Plasma = test: Metabolic stability in human plasma assessed as compound remaining after 60 mins; assay type: ADME, cell-free; details: 1 h
In short: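 Pooled mixed-gender human plasma, 1 mL per sample at 37 °C. Compound at 10 μM final, sampled at 0, 30 and 60 min after 5 min preincubation. Reaction stopped with acetonitrile, LC-MS/MS quantitation; percent remaining at 60 min.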

T1 sequence (P21554 whole entry): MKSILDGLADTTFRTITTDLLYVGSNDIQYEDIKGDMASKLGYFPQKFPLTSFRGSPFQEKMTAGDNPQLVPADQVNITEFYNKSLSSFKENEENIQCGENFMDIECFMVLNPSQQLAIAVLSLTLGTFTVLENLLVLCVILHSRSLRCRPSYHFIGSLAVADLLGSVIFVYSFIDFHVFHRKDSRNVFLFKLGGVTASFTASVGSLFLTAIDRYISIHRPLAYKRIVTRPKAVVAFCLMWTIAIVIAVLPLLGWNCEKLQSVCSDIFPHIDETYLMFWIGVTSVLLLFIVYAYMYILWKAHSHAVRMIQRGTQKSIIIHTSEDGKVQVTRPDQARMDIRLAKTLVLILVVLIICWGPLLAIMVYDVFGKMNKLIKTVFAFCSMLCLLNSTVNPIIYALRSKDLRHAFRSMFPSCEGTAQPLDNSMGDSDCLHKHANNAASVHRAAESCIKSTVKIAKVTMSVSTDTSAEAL

SMILES | Ke (Cannabinoid receptor 1 [1]) [nM] | Ratio Ki (CHO-K1) | Ki (Cannabinoid receptor 2) [nM] | Ki (Cannabinoid receptor 1 [2]) [nM] | further results
O=C(NC1CCN(c2ncnc3c2nc(-c2ccccc2Cl)n3-c2ccc(Cl)cc2)CC1)c1ccccc1 | 0.7 | – | – | – | –
Cc1c(C(=O)N2CCC(C(N)=O)(c3ccccc3)CC2)nn(-c2ccc(Cl)cc2Cl)c1-c1ccc(Cl)cc1 | 0.45 | 1600 | – | – | permeability (MDCK): 8%
CC(C)(C)OC(=O)NC1(c2ccccc2)CCN(c2ncnc3c2nc(-c2ccccc2Cl)n3-c2ccc(Cl)cc2)CC1 | – | 1960 | 13900 | 7.1 | permeability (MDCK): < 1%
CC(C)(C)OC(=O)N1CCC(Nc2ncnc3c2nc(-c2ccccc2Cl)n3-c2ccc(Cl)cc2)CC1 | 92 | 568 | 14000 | 24 | –
NC1(c2ccccc2)CCN(c2ncnc3c2nc(-c2ccccc2Cl)n3-c2ccc(Cl)cc2)CC1 | – | 151 | 1660 | 11 | permeability (MDCK): < 1%
O=C(NC1CCN(c2ncnc3c2nc(-c2ccccc2Cl)n3-c2ccc(Cl)cc2)CC1)C(F)(F)F | 3.2 | – | – | – | –
CS(=O)(=O)N1CCC[C@H](Nc2ncnc3c2nc(-c2ccccc2Cl)n3-c2ccc(Cl)cc2)C1 | 6040 | – | – | – | –
CCCCNC(=O)NC1CCN(c2ncnc3c2nc(-c2ccccc2Cl)n3-c2ccc(Cl)cc2)CC1 | – | 62 | 1550 | 25 | –
CCCNC(=O)NC1(c2ccccc2)CCN(c2ncnc3c2nc(-c2ccccc2Cl)n3-c2ccc(Cl)cc2)CC1 | 99 | 35 | 7780 | 220 | –
CCNC1(C(N)=O)CCN(c2ncnc3c2nc(-c2ccccc2Cl)n3-c2ccc(Cl)cc2)CC1 [OTENABANT] | – | – | – | – | permeability (MDCK): 40%
CC(C)NC(=O)NC1(c2ccccc2)CCN(c2ncnc3c2nc(-c2ccccc2Cl)n3-c2ccc(Cl)cc2)CC1 | 46 | 27 | 8950 | 337 | –
CCCNC(=O)NC1CCN(c2ncnc3c2nc(-c2ccccc2Cl)n3-c2ccc(Cl)cc2)CC1 | – | 5 | 153 | 28 | –
CCNC(=O)NC1(c2ccccc2)CCN(c2ncnc3c2nc(-c2ccccc2Cl)n3-c2ccc(Cl)cc2)CC1 | – | 24 | 4640 | 195 | –
CS(=O)(=O)NC1(c2ccccc2)CCN(c2ncnc3c2nc(-c2ccccc2Cl)n3-c2ccc(Cl)cc2)CC1 | 2.9 | 153 | – | – | concentration at 0.5 h [3]: 38 ng/mL; concentration at 2 h [4]: 122 ng/mL; BPR (Nucleic Acid [5]): 0.1; concentration at 1 h [6]: 767 ng/mL; concentration at 8 h [7]: 89 ng/mL; BPR (Nucleic Acid [8]): 0.1; permeability (MDCK): < 1%; concentration at 0.5 h [9]: 752 ng/mL; concentration at 1 h [10]: 58 ng/mL; BPR (Nucleic Acid [11]): 0.08; concentration at 4 h [12]: 1650 ng/mL; BPR (Nucleic Acid [13]): 0.11; concentration at 4 h [14]: 184 ng/mL; BPR (Nucleic Acid [15]): 0.05; Stability (Liver): > 90%; concentration at 2 h [16]: 1190 ng/mL; Stability (Plasma): > 90%
CC(=O)N1CCC[C@H](Nc2ncnc3c2nc(-c2ccccc2Cl)n3-c2ccc(Cl)cc2)C1 | 4450 | – | – | – | –
CCNC(=O)N1CCC[C@H](Nc2ncnc3c2nc(-c2ccccc2Cl)n3-c2ccc(Cl)cc2)C1 | 1150 | – | – | – | –
CS(=O)(=O)N1CCC[C@@H](Nc2ncnc3c2nc(-c2ccccc2Cl)n3-c2ccc(Cl)cc2)C1 | 346 | – | – | – | –
CC(C)(C)OC(=O)NC1CCN(c2ncnc3c2nc(-c2ccccc2Cl)n3-c2ccc(Cl)cc2)CC1 | 11 | 1140 | 1710 | 1.5 | –
O=S(=O)(NC1CCN(c2ncnc3c2nc(-c2ccccc2Cl)n3-c2ccc(Cl)cc2)CC1)c1ccccc1 | 0.3 | 4890 | 5860 | 1.2 | –
CCNC(=O)N1CCC[C@@H](Nc2ncnc3c2nc(-c2ccccc2Cl)n3-c2ccc(Cl)cc2)C1 | 1500 | – | – | – | –
CC(C)(C)NC(=O)NC1(c2ccccc2)CCN(c2ncnc3c2nc(-c2ccccc2Cl)n3-c2ccc(Cl)cc2)CC1 | – | 784 | 20000 | 25.5 | permeability (MDCK): < 1%; Stability (Liver): 43%; Stability (Plasma): > 90%
CCCCNC(=O)N1CCC(Nc2ncnc3c2nc(-c2ccccc2Cl)n3-c2ccc(Cl)cc2)CC1 | 71 | – | > 20000 | 3340 | –
CC(=O)N1CCC[C@@H](Nc2ncnc3c2nc(-c2ccccc2Cl)n3-c2ccc(Cl)cc2)C1 | 920 | – | – | – | –
CS(=O)(=O)NC1CCN(c2ncnc3c2nc(-c2ccccc2Cl)n3-c2ccc(Cl)cc2)CC1 | – | 37 | 1070 | 29 | –
CC(C)NC(=O)NC1CCN(c2ncnc3c2nc(-c2ccccc2Cl)n3-c2ccc(Cl)cc2)CC1 | – | 175 | 2450 | 14 | –
CCCCNC(=O)NC1(c2ccccc2)CCN(c2ncnc3c2nc(-c2ccccc2Cl)n3-c2ccc(Cl)cc2)CC1 | – | – | > 20000 | 269 | –
NC(=O)C1(c2ccccc2)CCN(c2ncnc3c2nc(-c2ccccc2Cl)n3-c2ccc(Cl)cc2)CC1 | 9 | 3080 | 5510 | 1.79 | permeability (MDCK): 6%; Stability (Liver): > 90%; Stability (Plasma): > 90%

From ChEMBL document CHEMBL2176912, “Diphenyl purine derivatives as peripherally selective cannabinoid receptor 1 antagonists” (J Med Chem, 2012)
